Test results: article PMC3936293 (Theranostics, 2014)
Read-outs that look alike come from different tables or passages of the source.

How the values were obtained:
[1] = literature data, ref [11]; cited from earlier work
[2] = Radiation dosimetry; format: in vivo, human
In short: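 PET scans were taken at 20 min, 4 h and 20 h p.i., with attenuation correction by 68Ge transmission or CT. Body-weight-normalised SUVs came from circular ROIs centred in each organ. Urine was collected to 18 h in patients 2 and 3, and total excretion was calculated from 1 mL aliquots. Absorbed doses were computed in OLINDA/EXM 1.0 from the time-activity curves and urinary excretion (dynamic bladder model, 3-h voiding interval). Values are mean ± SD.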

[3] = Metabolite analysis of plasma and urine by RP-HPLC; format: in vivo, human
In short: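 Plasma was prepared by centrifuging blood drawn at 5 min, 30 min, 1 h and 4 h p.i., deproteinised with two volumes of ethanol, centrifuged again, and the supernatant analysed. In patient 2, a 2 h urine sample was loaded onto a C18 cartridge and eluted with ethanol. Analysis used reversed-phase HPLC (C18; 0.1% TFA in water/acetonitrile gradient) with photodiode-array and flow-through gamma detection.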

[4] = Safety monitoring after injection; format: in vivo, human; settings: 4 patients; laboratory tests before and 1-2 weeks after injection
In short: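 Patients were monitored from tracer administration until the end of the last PET/CT session (20 h p.i.) by interview, electrocardiography, heart rate and blood pressure. Serum electrolytes, liver and pancreatic enzymes, creatinine and blood counts were measured before and 1-2 weeks after injection (130-233 MBq; 10-17 µg).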

[5] = PET/CT imaging of tumor and organ uptake; format: in vivo; settings: male, human, total radioactivity
[6] = Blood radioactivity clearance; format: in vivo, human; settings: bi-exponential fit of blood radioactivity concentration, 4 patients
In short: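 Four patients with newly diagnosed prostate cancer, fasted at least 4 h, received the 64Cu-labelled GRPr antagonist (130-233 MBq; 10-17 µg) diluted in 0.9% NaCl with 0.1% bovine serum albumin. Venous blood was drawn at 1, 2, 3, 4, 5, 10, 15 and 30 min and at 1, 2 and 4 h p.i. Radioactivity per mL was gamma-counted, reported as mean ± SD, and fitted bi-exponentially.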

[7] = OLINDA/EXM 1.0, dynamic bladder model, 3-hour voiding interval, mean ± SD

For `C[N+](C)(CF)CCO` [^18F-fluorocholine], the Effective dose [1] is given as 0.031 ± 0,007 mSv/MBq, the Radiation dose kidney [1] is given as 0.159 ± 0,072 mSv/MBq and the Radiation dose liver [1] is given as 0.059 ± 0,012 mSv/MBq. The Radiation dose spleen [1] was 0.054 ± 0,021 mSv/MBq and the “Radiation dose urinary bladder wall” value [1] was 0.063 ± 0,060 mSv/MBq.

In the case of `CC(C)C[C@H](NC(=O)C[C@H](O)[C@H](CC(C)C)NC(=O)[C@H](Cc1c[nH]cn1)NC(=O)CNC(=O)[C@@H](NC(=O)[C@H](C)NC(=O)[C@H](Cc1c[nH]c2ccccc12)NC(=O)[C@H](CCC(N)=O)NC(=O)[C@@H](Cc1ccccc1)NC(=O)COCCOCCOCCOCCNC(=O)CN1CCCN2CCN(CCCN(CC(=O)O)CC2)CC1)C(C)C)C(N)=O` [^64Cu-CB-TE2A-AR06, (^64Cu-4,11-bis(carboxymethyl)-1,4,8,11-tetraazabicyclo(6.6.2)hexadecane)-PEG4-D-Phe-Gln-Trp-Ala-Val-Gly-His-Sta-LeuNH2, metal not drawn], the Effective radiation dose [2, 7] is reported as 0.019 ± 0.008 mSv/MBq, the “Radiation dose urinary bladder wall” value [2, 7] is reported as 0.176 ± 0.001 mSv/MBq and the Radiation dose kidney ([2]; OLINDA/EXM 1.0, mean ± SD) is reported as 0.033 ± 0.008 mSv/MBq. For the same molecule, the Radiation dose liver ([2]; OLINDA/EXM 1.0, mean ± SD) was 0.039 ± 0.020 mSv/MBq, the Radiation dose pancreas ([2]; OLINDA/EXM 1.0, mean ± SD) was 0.094 ± 0.027 mSv/MBq and the Radiation dose spleen ([2]; OLINDA/EXM 1.0, mean ± SD) was 0.031 ± 0.024 mSv/MBq. For the same molecule, the metabolites in urine ([3]; patient 2, 2 h urine sample, C18 column, ethanol elution) was “Only the parent compound was detected”, the metabolites in plasma ([3]; plasma at 5 min p.i., ethanol protein precipitation) was “No metabolites were detected” and the “changes in vital signs, laboratory studies or electrocardiograms” value [4] was “No significant changes”. For the same molecule, the SUV at 4 h ([5]; bladder) was 14 ± 6.63 SUV, the SUV at 4 h ([5]; intestine) was 0.78 ± 0.68 SUV and the SUV at 4 h ([5]; kidney parenchyma) was 1.64 ± 0.37 SUV. The SUV at 20 h ([5]; kidney parenchyma) was 0.71 ± 0.34 SUV, the SUV at 4 h ([5]; liver) was 1.8 ± 1.02 SUV and the SUV at 4 h ([5]; pancreas) was 6.73 ± 3.34 SUV. For the same molecule, the SUV at 20 h ([5]; pancreas) was 0.28 ± 0.22 SUV, the SUV at 4 h ([5]; prostate) was 0.95 ± 0.42 SUV and the SUV at 4 h ([5]; urinary tract collection system) was 5.86 ± 5.34 SUV. The “initial half-life in blood” value [6] was 5 min and the “terminal half-life in blood” value [6] was 165 min.
